Test results published in ChEMBL document CHEMBL1157491, “Pyrazolopyridines as a novel structural class of potent and selective PDE4 inhibitors” (Bioorg Med Chem Lett, 2008).

Assays:
[1] = target: 3',5'-cyclic-AMP phosphodiesterase 4B (Homo sapiens, UniProt Q07343); test: Inhibition of human PDE4B in Sf9 cells; type: cell-based
Summary of the method: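 Catalytic activity of human recombinant PDE4B enzyme was measured by scintillation proximity assay (SPA).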

[2] = Selectivity for human PDE4B over PDE3
[3] = Selectivity for human PDE4B over PDE5
[4] = Inhibition of PDE3
Summary of the method: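 Inhibition of PDE3 isolated from bovine aorta, measured as loss of catalytic activity by scintillation proximity assay (SPA).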

[5] = Inhibition of PDE5
Summary of the method: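 Inhibition of human recombinant PDE5 catalytic activity, measured by scintillation proximity assay.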

PBMC = test: Inhibition of TNF alpha production in human PBMC cells by ELISA; type: functional, cell-based
Summary of the method: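 PBMCs were isolated from heparinised human blood by centrifugation on histopaque (1000g, 30 min), washed, and resuspended at 5 × 10⁵ cells/ml in RPMI1640 with 10% foetal calf serum, 1% L-glutamine and 1% penicillin/streptomycin. Cells were preincubated with compound for 1 h at 37 °C, 5% CO₂, then stimulated with LPS (1 ng/ml final) for a further 20 h.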

[6] = Half life in po dosed rat; type: ADME, organism-based; settings: in vivo
[7] = Oral bioavailability in rat; type: ADME, organism-based; settings: in vivo

Chain of 3',5'-cyclic-AMP phosphodiesterase 4B (Q07343 whole entry): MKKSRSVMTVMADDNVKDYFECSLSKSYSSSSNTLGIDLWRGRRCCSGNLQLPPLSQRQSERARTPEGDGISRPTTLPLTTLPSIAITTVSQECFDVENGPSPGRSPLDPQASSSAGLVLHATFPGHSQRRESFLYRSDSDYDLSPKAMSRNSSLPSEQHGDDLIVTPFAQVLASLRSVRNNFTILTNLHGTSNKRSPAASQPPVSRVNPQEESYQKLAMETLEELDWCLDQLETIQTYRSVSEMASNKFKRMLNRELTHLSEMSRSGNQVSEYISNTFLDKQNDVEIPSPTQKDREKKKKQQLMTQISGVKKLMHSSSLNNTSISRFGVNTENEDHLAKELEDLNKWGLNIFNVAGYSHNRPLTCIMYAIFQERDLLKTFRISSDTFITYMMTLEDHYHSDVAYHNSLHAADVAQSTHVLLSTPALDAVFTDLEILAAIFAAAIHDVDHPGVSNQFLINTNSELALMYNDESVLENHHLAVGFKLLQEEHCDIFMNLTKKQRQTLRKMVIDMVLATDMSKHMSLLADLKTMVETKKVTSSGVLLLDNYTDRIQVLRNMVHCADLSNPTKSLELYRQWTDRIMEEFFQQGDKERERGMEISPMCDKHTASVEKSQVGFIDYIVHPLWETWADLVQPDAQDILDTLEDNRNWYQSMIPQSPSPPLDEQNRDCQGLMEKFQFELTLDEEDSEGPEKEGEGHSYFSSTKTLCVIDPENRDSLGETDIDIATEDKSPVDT

Row | Structure (SMILES) | IC50 [1] [µM] | Selectivity ratio [2] | Selectivity ratio [3] | further results
1 | CCOC(=O)c1cnc2c(cnn2CC)c1NC(=O)c1ccccc1 | 2.51 | – | – | –
2 | CCOC(=O)c1cnc2c(cnn2CC)c1NCC(C)C | 0.0158 | – | – | –
3 | CCCCNc1c(C(=O)OCC)cnc2c1cnn2CC [CARTAZOLATE] | 0.2 | – | – | –
4 | CCOC(=O)c1cnc2c(cnn2CC)c1N(C)C1CCOCC1 | 0.251 | – | – | –
5 | CCOC(=O)c1cnc2c(cnn2CC)c1NS(=O)(=O)c1ccccc1 | > 31.6 | – | – | –
6 | CCOC(=O)c1cnc2[nH]ncc2c1NC1CCOCC1 | 2 | – | – | –
7 | CCOC(=O)c1cnc2c(cnn2CC)c1Nc1ccccc1 | 0.158 | – | – | –
8 | CCOC(=O)c1cnc2c(cnn2CC)c1NC1CCOCC1 | 0.01 | – | – | –
9 | CCOC(=O)c1cnc2c(cnn2CC)c1Nc1ccc(OC)cc1 | 1 | – | – | –
10 | CCOC(=O)c1cnc2c(cnn2CC)c1NCc1ccc(F)cc1 | 0.316 | – | – | –
11 | CCn1ncc2c(NC3CCOCC3)c(C(=O)NC3CC3)cnc21 | 0.1 | > 100 | > 100 | –
12 | CCOC(=O)c1cnc2c(cnn2CC)c1N1CCCC1 | 0.631 | – | – | –
13 | CCCn1ncc2c(NC3CCOCC3)c(C(=O)OCC)cnc21 | 0.1 | – | – | –
14 | CCOC(=O)c1cnc2c(cnn2C)c1NC1CCOCC1 | 0.251 | – | – | –
15 | CCn1ncc2c(NC3CCOCC3)c(C(=O)NCC3CCCCC3)cnc21 | 0.00794 | > 100 | > 100 | pIC50 [4]: < 4.5; pIC50 [5]: 5.5; IC50 (PBMC): 0.0631 µM
16 | CCn1ncc2c(NC3CCOCC3)c(C(=O)N3CCCC3)cnc21 | 0.158 | > 100 | > 100 | –
17 | CCOC(=O)c1cnc2c(cnn2CCO)c1NC1CCOCC1 | 0.158 | – | – | –
18 | CCC(CC)CNC(=O)c1cnc2c(cnn2CC)c1NC1CCOCC1 | 0.02 | > 100 | > 100 | pIC50 [4]: < 4.5; pIC50 [5]: 4.8; IC50 (PBMC): 0.0794 µM
19 | CCn1ncc2c(NC3CCOCC3)c(C(=O)NC3CCN(C(C)=O)CC3)cnc21 | 0.126 | > 100 | > 100 | –
20 | CCOC(=O)c1cnc2c(cnn2Cc2ccccc2)c1NC1CCOCC1 | 3.98 | – | – | –
21 | CCn1ncc2c(NC3CCOCC3)c(C(=O)N(C)Cc3ccccc3)cnc21 | 0.0501 | > 100 | > 100 | –
22 | CCOC(=O)c1cnc2c(cnn2C(C)C)c1NC1CCOCC1 | 0.2 | – | – | –
23 | CCOC(=O)c1cnc2c(cnn2-c2ccccc2)c1NC1CCOCC1 | 3.16 | – | – | –
24 | CCn1ncc2c(NC3CCOCC3)c(C(N)=O)cnc21 | 0.0251 | > 100 | > 100 | pIC50 [4]: < 4.5; pIC50 [5]: 4.8; IC50 (PBMC): 0.0794 µM
25 | CCn1ncc2c(NC3CCOCC3)c(C(=O)NC3CCCC3)cnc21 | 0.0501 | > 100 | > 100 | pIC50 [4]: < 4.5; pIC50 [5]: < 4.7; IC50 (PBMC): 0.158 µM
26 | CCn1ncc2c(NC3CCOCC3)c(C(=O)NCc3ccccc3)cnc21 | – | > 100 | > 100 | pIC50 [4]: < 4.5; pIC50 [5]: 5.7; IC50 (PBMC): 0.02 µM; half-life [6]: 1.6 h; bioavailability [7]: 35%
27 | CCn1ncc2c(NC3CCOCC3)c(C(=O)Nc3ccc(F)cc3)cnc21 | – | > 100 | > 100 | pIC50 [4]: < 4.5; pIC50 [5]: < 4.7; IC50 (PBMC): 0.0398 µM
28 | CCOC(=O)CCn1ncc2c(NC3CCOCC3)c(C(=O)OCC)cnc21 | 5.01 | – | – | –
29 | CCOC(=O)c1cnc2c(cnn2CC)c1NC1CCCC1 | 0.0631 | – | – | –
